# Compound activity deposited in PubChem BioAssay by Johns Hopkins Ion Channel Center.
# Shown are actives, neighbours in structure and some others; about 3.5% of the full set was active somewhere.
# MrgX1 ag: activates human MrgX1 receptor signaling. Q96LB2. B-score at 10 µM. AID 588627. 310,000 compounds, 0.44% hits. MrgX1-HEK293 cells, Fluo-4 calcium fluorescence, agonist mode; stronger effect = higher value;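 active = calcium response B-score plate-corrected fluorescence ratio at least 3 library SD, with starting fluorescence B-score inside 5 SD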
# Target sequence (Q96LB2 whole entry, looked up): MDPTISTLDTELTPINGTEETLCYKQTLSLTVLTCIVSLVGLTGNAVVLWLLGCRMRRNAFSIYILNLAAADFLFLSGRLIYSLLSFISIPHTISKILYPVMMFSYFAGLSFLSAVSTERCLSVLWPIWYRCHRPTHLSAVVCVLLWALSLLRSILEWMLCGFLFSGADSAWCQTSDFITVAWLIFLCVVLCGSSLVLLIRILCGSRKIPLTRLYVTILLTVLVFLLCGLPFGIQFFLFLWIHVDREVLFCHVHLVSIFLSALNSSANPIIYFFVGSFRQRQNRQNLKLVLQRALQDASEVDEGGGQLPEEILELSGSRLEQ
#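 Test system: HEK293 cells stably expressing human MrgX1 receptor; Input: fifteen thousand cells per well; Dosing: compound delivered in addition one of three; Schedule: overnight seeding, then 1 h dark dye loading; Technique: Fluo-4 NW calcium fluorescence; Measure: B-scored fluorescence response ratio; Controls: positive and negative controls per plate.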
# RGS4 block: human RGS4 inhibition. P49798. HEK293 M3R/RGS4 inducible, Fluo-4 calcium flux; stronger effect = higher value; triggered by carbachol at its EC20. B-score at 10 µM. 310,000 compounds, 0.45% hits. AID 463165;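 active = B-score, a plate-corrected calcium signal, over three deviations above library mean, with baseline fluorescence within five deviations of library mean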;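 also: RGS4 expression induced by doxycycline in cells with stable M3 receptor; B-score is computed from the integrated fluorescence ratio over baseline after carbachol; higher B-score means a larger calcium signal and so more RGS4 inhibition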
# Target sequence (P49798 whole entry, looked up): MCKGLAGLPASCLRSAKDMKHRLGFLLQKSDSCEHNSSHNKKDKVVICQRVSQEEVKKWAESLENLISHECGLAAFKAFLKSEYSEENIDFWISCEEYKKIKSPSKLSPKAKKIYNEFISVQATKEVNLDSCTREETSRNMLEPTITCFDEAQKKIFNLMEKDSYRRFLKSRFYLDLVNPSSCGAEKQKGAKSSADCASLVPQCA
# MrgX1 allo act: human MrgX1 positive allosteric modulation, primary screen; Q96LB2; 310,000 compounds, 0.63% hits; B-score at 10 µM; MrgX1-HEK293, Fluo-4 calcium flux, FDSS; stronger effect = higher value;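 active = plate-corrected calcium response at least 3 library SD above typical, normal starting fluorescence, not activating the receptor alone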;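 also: compound read alongside a low EC10 to EC30 dose of BAM8-22 agonist; peak minus trough fluorescence over baseline measured at the second addition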
# RGS4 pot: potentiators or activators of RGS4. HEK293 M3R/inducible RGS4, carbachol calcium flux Fluo4; stronger effect = lower value. B-score at 10 µM. 310,000 compounds, 0.92% hits;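 active = B-score of the integrated calcium signal more than 4 SD below the library mean, with starting fluorescence not abnormally high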;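 also: negative B-score means reduced calcium response which marks RGS4 activation or potentiation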
#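 System: HEK293 FlpIn-TREx cells, stable M3R, doxycycline-inducible RGS4. Timing: overnight RGS4 induction, 30 min dye load 37 °C, 20 min compound RT. Also added: carbachol, ECmax concentration. Measured by: Fluo4 fluorescence kinetic imaging of calcium. Evaluation: integrated calcium ratio converted to B score.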
# MrgX1 antag: human MrgX1 receptor antagonism, primary screen; 310,000 compounds, 1.3% hits; Q96LB2; B-score at 10 µM; MRGX1-HEK293 calcium flux, Fluo-4, BAM8-22 antagonism; stronger effect = lower value; AID 588676;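 active = calcium-response B-score plate-corrected more than 3 library SD below zero, starting fluorescence within 5 deviations, no agonist response on first addition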;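 also: peak minus trough fluorescence over baseline after final BAM8-22 challenge near maximal dose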
# MrgX1 allo conf: confirmation of human MrgX1 receptor positive allosteric modulators | shares compounds with MrgX1 allo act | MrgX1-HEK293, Fluo-4 calcium fluorescence, FDSS | activation (ratio percentage), % at 10 µM | 1,200 compounds, 13% hits;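 active = ratio at least 3 SD above the weak peptide control, stable starting fluorescence, no direct agonism earlier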;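 also: compound followed by low BAM8-22 agonist challenge near EC20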
# HEK293 Ca flux: counter-screen for MrgX1 antagonists: effect in parental HEK293 cells; shares compounds with MrgX1 antag; Fluo-4 calcium fluorescence, FDSS; fluorescence ratio F(max-min)/F0 at 10 µM; 4,000 compounds, 2% hits; AID 624111;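 active = duplicate-averaged calcium fluorescence ratio at least three times the standard deviation of buffer wells, a nonspecific response in parental cells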
# HEK293 Ca counter: counter-screen for MrgX1 allosteric activators: effect in parental HEK293 cells; parental HEK293 calcium flux, Fluo-4 fluorescence ratio; stronger effect = higher value; shares compounds with MrgX1 antag; fluorescence ratio F(max-min)/F0 at 10 µM; 4,000 compounds, 0.4% hits;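 active = calcium fluorescence ratio, averaged over duplicates, at least 3 SD of the buffer-well ratio, meaning a nonspecific response in receptor-free cells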;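 also: untransfected parental HEK293 lacking MrgX1 used as counterscreen for MrgX1 allosteric activators; fluorescence change taken during the second addition on a kinetic imager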
# HEK293 Ca cntr2: MrgX1 activator counter-screen hit in parental HEK293 cells | shares compounds with MrgX1 antag | Fluo-4 calcium fluorescence (FDSS); stronger effect = higher value | fluorescence ratio F(max-min)/F0 at 10 µM | 4,000 compounds, 8.7% hits;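 active = calcium fluorescence ratio at least three times the spread of buffer wells, meaning a non-specific response in parental cells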
# Starred values were filed as active, the others as inactive; i = inactive; . = no result given.
SMILES,MrgX1 ag,RGS4 block,MrgX1 allo act,RGS4 pot,MrgX1 antag,MrgX1 allo conf,HEK293 Ca flux,HEK293 Ca counter,HEK293 Ca cntr2
CCCc1cc(=O)oc2cc(C)cc(OCC(=O)NC(Cc3ccc(Cl)cc3)C(=O)O)c12 (centres undefined),i,i,i,i,i,.,.,.,.
CCOC(=O)N1CCN(c2cc(=O)n(-c3cccc(C)c3)c(=O)[nH]2)CC1,i,i,11.1*,i,i,i,i,i,i
COc1ccc(C)cc1NC(=O)C(C)N(c1ccc(C)cc1)S(C)(=O)=O (centres undefined),i,i,7.58*,i,i,i,i,i,i
COc1ccc(-c2csc(NC(=O)C3CSC4(C)CCC(=O)N34)n2)cc1OC (centres undefined),i,i,10.8*,i,i,9.1%*,i,i,i
CSc1ccc(/C=C/C(=O)c2ccc(NC(C)=O)cc2)cc1,i,i,i,i,i,.,.,.,.
COc1ccc2[nH]c(C(=O)N3CCC(Cc4ccccc4)CC3)cc2c1,i,i,i,i,i,.,.,.,.
CCN(CC)S(=O)(=O)c1cc(C(=O)Nc2ccc(Cl)cn2)ccc1C,i,i,19.5*,i,i,11.6%*,i,i,i
CC1CCCC(NC(=O)CN2C(=O)c3cccnc3Oc3ccc(Cl)cc32)C1C (centres undefined),i,i,11*,i,i,i,i,i,77.8*
Cc1nn(-c2ccccc2)c2[nH]c(=O)c(CNCc3ccc4c(c3)OCO4)cc12,i,i,i,i,i,.,.,.,.
CC(=O)Nc1ccc(NC(=O)C(=O)c2cn(CC(=O)N3CCCC3)c3ccccc23)cc1,i,i,i,i,i,.,.,.,.
COC(=O)C1Cc2ccccc2CN1C(=O)CCl (centres undefined),i,i,8.14*,i,i,i,i,i,i
O=C(C(NS(=O)(=O)c1cccs1)c1ccccc1)N1CCN(c2ccccc2)CC1 (centres undefined),i,i,21.2*,i,i,i,i,i,i
CC(C)c1ccc(NC(=S)Nc2ccc3[nH]c(=O)[nH]c3c2)cc1,i,i,15*,i,i,i,i,i,i
CCS(=O)(=O)c1nn2c(N)c(/C=C3/C=CC(=O)C(OC)=C3)c(=O)nc2s1,i,i,27.8*,i,i,i,i,i,62.9*
CN(Cc1cnccn1)Cc1nc(Cc2ccccc2F)no1,i,i,10.3*,i,i,i,i,i,i
CN(C)CCNC(=S)Nc1ccccc1Cl,i,i,i,i,i,.,.,.,.
O=C1C(=O)N(CCN2CCOCC2)C(c2ccncc2)/C1=C(/O)c1ccc2c(c1)OCO2 (centres undefined),i,i,7.68*,i,i,i,i,i,i
Cc1nn(-c2ccc(N3CCCCC3)nn2)c(C)c1CCC(=O)Nc1cc(F)ccc1F,i,i,7.82*,i,i,i,i,i,i
Cc1nc2c(C#N)cnn2c2c1CCN2CC1CCCO1 (centres undefined),i,i,7.24*,i,i,i,i,i,i
O=C(NCCS(=O)(=O)NCC1CCCO1)c1ccccc1 (centres undefined),i,i,i,i,i,.,.,.,.
Cc1ccc(C)c(N2CCN(C(=O)c3csc(C)c3C)CC2)c1,i,i,6.88*,i,i,i,i,i,i
OC[C@H]1O[C@@H](n2cnc3c(NC4CCCC4)nc(Cl)nc32)[C@H](O)[C@@H]1O,i,.,i,.,i,.,.,.,.
COC(=O)CC1C(=O)NCCN1C(=O)Nc1ccc(Cl)cc1 (centres undefined),i,i,i,i,i,.,.,.,.
Cc1cc(SCC(=O)c2ccc(O)c(O)c2)nc2ccccc12,i,i,11.3*,i,i,i,i,i,i
O=C(c1ccc(Br)cc1)N1CCN(Cc2ccccc2)CC1,i,i,6.45*,i,i,i,i,i,i
SMILES,MrgX1 ag,RGS4 block,MrgX1 allo act,RGS4 pot,MrgX1 antag,MrgX1 allo conf,HEK293 Ca flux,HEK293 Ca counter,HEK293 Ca cntr2
CN1/C(=C/C2CC(=O)NC2=O)C(C)(C)c2ccccc21 (centres undefined),i,.,6.97*,.,i,i,i,i,i
CCOc1ccccc1CNS(=O)(=O)c1cc(-c2cc(C)no2)ccc1OC,i,i,i,i,i,.,.,.,.
C=CCNC(=S)NN=C1CCCCCCC1,i,i,i,i,i,.,.,.,.
Fc1ccc(NC(=S)N2CCN(c3ccccn3)CC2)cc1Cl,i,i,i,i,i,.,.,.,.
O=C(COC(=O)c1ccc(O)cc1)Nc1ccc(OC(F)F)cc1,i,i,i,i,i,.,.,.,.
CCOC(=O)c1sc(=S)n(CC)c1NC(=O)c1ccccc1,i,i,i,i,i,.,.,.,.
Cc1ccc2oc(C(=O)N3CCC(O)(c4cccc(C(F)(F)F)c4)CC3)c(C)c2c1,i,i,i,i,i,.,.,.,.
CN1CCN(C(=O)c2ccc(CNS(=O)(=O)c3ccc(F)c(Cl)c3)cc2)CC1,i,i,i,i,i,.,.,.,.
Cc1sc2ncnc(NCC(O)c3ccccc3)c2c1C (centres undefined),i,i,i,i,i,.,.,.,.
Cc1cc(C)n2c(Br)c(CSc3nc4ccccc4s3)nc2n1,i,i,i,i,i,.,.,.,.
CCOC(=O)C1CCCN(C(=O)c2cc3cc(F)ccc3[nH]2)C1 (centres undefined),i,i,7.92*,i,i,i,i,i,i
O=C1Oc2ccccc2C(=O)/C1=C\N1CCN(c2ccccc2)CC1,i,i,i,i,i,.,.,.,.
CC1(C)Cc2c(cnn2-c2ccccc2)C(NC(=O)CCN2CCCCO2)C1 (centres undefined),i,i,i,i,i,.,.,.,.
Cc1ncc(C[n+]2csc(CCOC(=O)CC34CC5CC(CC(C5)C3)C4)c2C)c(N)n1,i,i,i,i,i,.,.,.,.
Cc1ccccc1CC1(CO)CCCN(C(=O)c2ccc(F)cc2)C1 (centres undefined),i,i,10.4*,i,i,i,i,i,i
